# Data published in ChEMBL document CHEMBL1142960, “Synthesis and structure-activity relationships for 2,4-dinitrobenzamide-5-mustards as prodrugs for the Escherichia coli nfsB nitroreductase in gene therapy” (J Med Chem, 2007).
# Experiments:
# V79 [1] = test: Clonogenic survival of V79 NTRoua cells after 5 hrs by MCL assay; format: functional, Cricetulus griseus
# WiDr [2] = test: Antiproliferative activity against human wild type WiDr NTR-ve cells after 18 hrs; format: functional, cell-based
# WiDr [3] = test: Selectivity ratio of IC50 for WiDr NTR-ve cells to IC50 for WiDr NTRneo cells; format: functional, Homo sapiens
# [4] = Antiproliferative activity against human wild type Skov3 NTR-ve cells after 18 hrs; format: functional, cell-based
# [5] = Antiproliferative activity against human Skov3 NTRneo cells after 18 hrs; format: functional, cell-based; details: SK-OV-3, 18 h
# [6] = Partition coefficient at pH 7.4 by shake-flask method; format: physicochemical; details: octanol/water
# Outline: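 Octanol-water partition coefficient by shake-flask at pH 7.4, reported with SEM.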
# V79 [7] = test: Selectivity ratio of IC50 for V79 NTR-ve cells to IC50 for V79 NTRpuro cells; format: functional, Cricetulus griseus
# [8] = Selectivity ratio of IC50 for Skov3 NTR-ve cells to IC50 for Skov3 NTRneo cells; format: functional, Homo sapiens
# EMT6 [9] = test: Selectivity ratio of IC50 for EMT6 NTR-ve cells to IC50 forEMT6 NTRpuro cells; format: functional, Mus musculus
# V79 [10] = test: Antiproliferative activity against chinese hamster V79 NTRpuro cells after 18 hrs; format: functional, cell-based; details: Cricetulus griseus, V79, 18 h
# V79 [11] = test: Clonogenic survival of 3% V79 NTRpuro cells in co-cultures with 97% V79 NTRoua after 5 hrs by MCL assay; format: functional, Cricetulus griseus
# Outline: (§1)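 Multicellular layer cocultures of 3% V79-NTRpuro activators and 97% V79oua NTR-ve targets (ouabain-resistant), exposed to prodrug for 5 h. MCLs were then trypsin-dissociated and plated in ouabain or puromycin selective media for clonogenic survival. C10 (10% survival) interpolated for activators and targets; AC/TC ratio derived. Mean with SEM or range over independent experiments.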
# EMT6 [12] = test: Antitumor activity against mixed mouse EMT6/EMT6 NTRpuro cells injected in CD1 nude mouse assessed as cell kill at 237 umol/kg, ip in DMSO after 18 hrs; format: functional
# [13] = Toxicity in ip dosed CD1 nude mouse in DMSO; format: organism-based; details: in vivo
# Outline: (§2)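 Maximum tolerated dose (MTD) determined in CD-1 nude mice after a single i.p. injection of prodrug, given in the vehicle named in each line.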
# [14] = Solubility in alpha MEM; format: physicochemical
# Outline: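 Solubility (mM) in α-MEM with 5% fetal calf serum at ambient temperature, measured by HPLC.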
# V79 [15] = test: Antiproliferative activity against chinese hamster wild-type V79 NTR-ve cells after 18 hrs; format: functional, cell-based; details: Cricetulus griseus, V79, 18 h
# V79 [16] = test: Clonogenic survival of 97% V79 NTRoua cells in co-cultures with 3% V79 NTRpuro cells after 5 hrs by MCL assay; format: functional, Cricetulus griseus; outline: as §1
# WiDr [17] = test: Antiproliferative activity against human WiDr NTRneo cells after 18 hrs; format: functional, cell-based
# EMT6 [18] = test: Antiproliferative activity against mouse wild type EMT6 NTR-ve cells after 18 hrs; format: functional, cell-based; details: EMT6, 18 h
# [19] = Stability in alpha MEM at 37 degC after 24 hrs; format: physicochemical; details: read-out: Stability
# Outline: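 Percent parent compound remaining, by HPLC, after holding in α-MEM with 5% fetal calf serum at 37 °C for 24 h.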
# EMT6 [20] = test: Antiproliferative activity against mouse EMT6 NTRpuro cells after 18 hrs; format: functional, cell-based; details: EMT6, 18 h
# [21] = Toxicity in ip dosed CD1 nude mouse in DMSO/PEG; format: organism-based; details: in vivo; outline: as §2
# EMT6 [22] = test: Antitumor activity against mixed mouse EMT6/EMT6 NTRpuro cells injected in CD1 nude mouse assessed as cell kill at 178 umol/kg, ip in DMSO/PEG after 18 hrs; format: functional
# EMT6 [23] = test: Antitumor activity against mixed mouse EMT6/EMT6 NTRpuro cells injected in CD1 nude mouse assessed as cell kill at 237 umol/kg, ip in DMSO/PEG after 18 hrs; format: functional
# WiDr [24] = test: Antitumor activity against human 100% WiDr NTRneo tumor cells injected in CD1 nude mouse assessed as growth delay at 237 umol/kg, ip in DMSO/PEG; format: functional
# Outline: (§3)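 WiDr-NTRneo tumours (100% NTR+ve, or 1:9 NTR+ve:NTR-ve mixtures) in CD-1 nude mice, given a single i.p. dose at MTD. Read-out is median growth delay to 15 mm mean diameter, plus tumours not palpable 100 days after treatment. Aziridine given at 200 µmol/kg as positive control in every experiment.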
# EMT6 [25] = test: Antitumor activity against mixed mouse EMT6/EMT6 NTRpuro cells injected in CD1 nude mouse assessed as cell kill at 562 umol/kg, ip in DMSO/PEG after 18 hrs; format: functional
# WiDr [26] = test: Antitumor activity against human 100% WiDr NTRneo tumor cells injected in CD1 nude mouse assessed as growth delay at 562 umol/kg, ip in DMSO/PEG; format: functional; outline: as §3
# WiDr [27] = test: Antitumor activity against human 10% WiDr NTRneo/ 90% WiDr tumor cells injected in CD1 nude mouse assessed as growth delay at >1330 umol/kg, ip in DMSO; format: functional; outline: as §3
# WiDr [28] = test: Antitumor activity against human 100% WiDr NTRneo tumor cells injected in CD1 nude mouse assessed as growth delay at >1330 umol/kg, ip in DMSO; format: functional; outline: as §3
Compound,Activity (V79 [1]),IC50 (WiDr [2]),Ratio IC50 (WiDr [3]),IC50 [4],IC50 [5],logD [6],Ratio IC50 (V79 [7]),Ratio IC50 [8],Ratio IC50 (EMT6 [9]),IC50 (V79 [10]),Activity (V79 [11]),MTD [13],solubility [14],IC50 (V79 [15]),Activity (V79 [16]),IC50 (WiDr [17]),IC50 (EMT6 [18]),remaining at 24 h [19],IC50 (EMT6 [20]),MTD [21],other results
NC(=O)c1cc(N(CCCl)CCBr)c([N+](=O)[O-])cc1[N+](=O)[O-],>300 µM,150 µM,236,226 µM,0.84 µM,1.61,237,280,2190,0.59 µM,3.4 µM,237 µmol/kg,630 µM,139 µM,8.2 µM,0.69 µM,150 µM,62%,0.1 µM,–,LCK (EMT6 [12]): >3.02
O=C(NCCCO)c1cc(N(CCCl)CCCl)c([N+](=O)[O-])cc1[N+](=O)[O-],3300 µM,518 µM,51,948 µM,6.5 µM,1.49,77,146,477,7.7 µM,95 µM,–,4100 µM,555 µM,150 µM,10 µM,422 µM,108%,1.02 µM,178 µmol/kg,LCK (EMT6 [22]): 0.44
O=C(NCC(O)CO)c1cc(N(CCI)CCI)c([N+](=O)[O-])cc1[N+](=O)[O-] (centres undefined),245 µM,64 µM,90,97 µM,0.56 µM,1.79,100,172,482,1 µM,12.5 µM,–,960 µM,114 µM,54 µM,0.82 µM,58 µM,90%,0.12 µM,237 µmol/kg,LCK (EMT6 [23]): 0.54; Activity (WiDr [24]): 37 days
NC(=O)c1cc(N(CCBr)CCBr)c([N+](=O)[O-])cc1[N+](=O)[O-],>50 µM,40 µM,174,58 µM,0.33 µM,1.97,302,211,1110,0.18 µM,3.3 µM,> 1330 µmol/kg,–,43 µM,4.6 µM,0.22 µM,48 µM,98%,0.04 µM,> 1330 µmol/kg,LCK (EMT6 [25]): 4.17; Activity (WiDr [26]): >84 days; Activity (WiDr [27]): 20 days; Activity (WiDr [28]): >84 days
